Legend:
[1] = target: Stromelysin-1 (Homo sapiens, UniProt P08254)
[2] = target: T1, Matrilysin (Homo sapiens, UniProt P09237); assay: Inhibition of human matrix metalloprotease-7 (MMP-7)
T1 sequence (P09237 whole entry): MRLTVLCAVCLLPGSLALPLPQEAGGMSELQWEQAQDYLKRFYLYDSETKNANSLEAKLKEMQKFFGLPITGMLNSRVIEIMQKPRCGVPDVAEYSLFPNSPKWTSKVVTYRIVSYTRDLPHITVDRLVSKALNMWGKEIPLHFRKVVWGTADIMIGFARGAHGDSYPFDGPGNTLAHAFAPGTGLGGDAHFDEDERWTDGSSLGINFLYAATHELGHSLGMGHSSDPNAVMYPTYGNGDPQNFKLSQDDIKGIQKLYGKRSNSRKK

[3] = target: Matrix metalloproteinase-14 (Homo sapiens, UniProt P50281); assay: Inhibition of Matrix metalloprotease-14
How it was run: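 Catalytic-domain MMP-14 stock (10 μM) activated with trypsin (5 μg/mL) for 20 min at 25 °C, then quenched with soybean trypsin inhibitor (50 μg/mL). Run in Tris buffer pH 7.5 (100 mM Tris, 100 mM NaCl, 10 mM CaCl₂, 0.16% Brij 35) with 1 nM enzyme and 10 μM Mca-Pro-Leu-Gly-Leu-Dpa-Ala-Arg-NH₂ (final). Fluorogenic cleavage read; IC50 derived.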

[4] = target: Matrix metalloproteinase-9 (Homo sapiens, UniProt P14780); assay: Inhibition of human matrix metalloprotease-9 (MMP-9)
Sequence of Matrix metalloproteinase-9 (P14780 whole entry): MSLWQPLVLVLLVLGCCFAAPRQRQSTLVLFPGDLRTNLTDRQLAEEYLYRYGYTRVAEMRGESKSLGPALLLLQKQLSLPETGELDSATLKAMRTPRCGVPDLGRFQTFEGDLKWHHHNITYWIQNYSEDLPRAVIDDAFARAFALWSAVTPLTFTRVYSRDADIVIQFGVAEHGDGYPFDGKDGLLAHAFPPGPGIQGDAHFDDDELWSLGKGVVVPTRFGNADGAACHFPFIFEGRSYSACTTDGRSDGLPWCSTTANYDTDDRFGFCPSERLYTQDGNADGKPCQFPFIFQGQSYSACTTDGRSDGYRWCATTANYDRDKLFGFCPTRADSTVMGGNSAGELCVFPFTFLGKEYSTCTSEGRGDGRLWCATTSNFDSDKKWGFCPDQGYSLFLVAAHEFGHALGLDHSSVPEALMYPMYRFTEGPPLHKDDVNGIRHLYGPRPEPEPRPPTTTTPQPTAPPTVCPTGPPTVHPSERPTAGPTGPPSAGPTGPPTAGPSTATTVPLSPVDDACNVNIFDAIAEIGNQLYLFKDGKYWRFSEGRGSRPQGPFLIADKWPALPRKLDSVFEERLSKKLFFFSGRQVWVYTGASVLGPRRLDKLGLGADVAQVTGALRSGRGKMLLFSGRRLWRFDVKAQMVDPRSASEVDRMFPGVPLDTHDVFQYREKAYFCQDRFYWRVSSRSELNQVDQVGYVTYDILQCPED
How it was run: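 Human catalytic-domain MMP-9 stock (1 μM) activated with 1 mM APMA for 1 h at 37 °C. Assayed at 1 nM enzyme in Tris buffer pH 7.5 (100 mM Tris, 100 mM NaCl, 10 mM CaCl₂, 0.16% Brij 35) with ≤1% DMSO. Inhibitor preincubated 15 min at 37 °C, then 5 μM Mca-Arg-Pro-Lys-Pro-Tyr-Ala-Nva-Trp-Met-Lys(Dnp)-NH₂ added for 1 h at 37 °C. Fluorescence read at ex 328/em 393 nm; IC50 taken from dose–response.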

Sequence of Stromelysin-1 (P08254 whole entry): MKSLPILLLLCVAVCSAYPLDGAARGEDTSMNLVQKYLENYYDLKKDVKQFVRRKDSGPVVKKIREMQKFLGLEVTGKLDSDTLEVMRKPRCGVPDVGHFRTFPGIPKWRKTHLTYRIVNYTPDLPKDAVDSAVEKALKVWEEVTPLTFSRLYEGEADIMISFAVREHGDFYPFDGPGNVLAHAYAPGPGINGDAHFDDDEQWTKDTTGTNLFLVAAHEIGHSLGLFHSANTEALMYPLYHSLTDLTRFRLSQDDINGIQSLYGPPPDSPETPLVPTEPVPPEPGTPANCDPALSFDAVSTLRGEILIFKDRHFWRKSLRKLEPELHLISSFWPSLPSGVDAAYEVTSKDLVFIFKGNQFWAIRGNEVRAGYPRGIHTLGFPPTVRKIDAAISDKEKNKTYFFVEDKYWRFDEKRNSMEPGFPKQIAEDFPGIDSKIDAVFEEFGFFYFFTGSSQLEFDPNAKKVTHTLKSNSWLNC

| Compound | IC50 [1] [nM] | IC50 [2] [nM] | IC50 [3] [nM] | IC50 [4] [nM] |
| --- | --- | --- | --- | --- |
| CNC(=O)[C@H](Cc1ccc(OC)cc1)NC(=O)[C@@H](CC(=O)NO)CC(C)C | 30 | 30 |  |  |
| CNC(=O)[C@H](Cc1ccccc1)NC(=O)[C@H](CC(C)C)[C@H](CSc1cccs1)C(=O)NO [BATIMASTAT] |  |  | 4.6 | 0.6 |
